Measurements collected from several papers.
Compare with care: the assays were run in different laboratories.
Target: Serine/threonine-protein kinase Nek6 (NEK6, Homo sapiens, UniProt Q9HC98)
Read-out: enzyme activity
Mode: inhibitor

CC(C)(O)[C@H]1CC[C@H](Nc2ccc3ncc(-c4cccc(C(F)(F)F)c4)n3n2)CC1  remaining activity (1 µM): 99.7%
Nc1nc(NC2CCCCC2)sc1C(=O)c1ccccc1  remaining activity (10 µM): 113%
CCN(CC)c1ccc(C2=NNC(=O)CC2C)cc1[N+](=O)[O-] (stereo not drawn)  remaining activity (10 µM): 93%
CC(C)(C)c1nc(-c2cccc(NS(=O)(=O)c3c(F)cccc3F)c2F)c(-c2ccnc(N)n2)s1  remaining activity (radiometric; 1 µM): 99%
CCN(CC)CCNC(=O)c1c(C)[nH]c(/C=C2\C(=O)Nc3ccc(F)cc32)c1C  remaining activity (1 µM): 103%
Cc1sc(C(=O)NC2COC2)cc1-n1cc(NC(=O)Nc2c(F)cccc2Cl)cn1  remaining activity (10 µM): 92.7%
Cc1[nH]c(/C=C2\C(=O)Nc3ccc(F)cc32)c(C)c1C(=O)N[C@H]1CCN(C(=O)N(C)C)C1  remaining activity (0.1 µM): 131%
Nc1nc(Nc2ccccc2)sc1C(=O)c1c(F)cccc1F  remaining activity (10 µM): 97%
CCCOc1ccc(OC)c(F)c1C(=O)c1ccc(C(=O)N[C@@H]2CNC[C@H]2NC(=O)c2ccc3[nH]ncc3c2)cc1  remaining activity (10 µM): 96%
Cn1c(=O)n(-c2ccc(C(C)(C)C#N)cc2)c2c3cc(-c4cnc5ccccc5c4)ccc3ncc21  remaining activity (10 µM): 95%
COc1cc(Cl)c(C(=O)N[C@@H](CN[C@H]2CC[C@@H](N)CC2)Cc2ccc(C#N)cc2)cc1-c1ccc(CN[C@H](C)c2ccc(C)cc2)o1  remaining activity (1 µM): 111%
COc1cc(Nc2cnc(C#N)c(O[C@H](C)CN(C)C)n2)ncc1-c1cnn(C)c1  remaining activity (radiometric; 1 µM): 97%
